Test results from ChEMBL document CHEMBL1124838, “5-Hydroxytryptamine (5-HT3) receptor antagonists. 2. 1-Indolinecarboxamides” (J Med Chem, 1990).

Molecular target: Serotonin 3 (5-HT3) receptor (Rattus norvegicus) (UniProt P35563+Q9JJ16)
Assay: Antagonist potency to 5-hydroxytryptamine 3 receptor was assayed by antagonism of the 5-HT-evoked reflex bradycardia [Bezold-Jarisch(BJ) reflex] in rats
Format: functional
Summary of the method: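 Male rats (260–290 g) anesthetized with urethane (1.25 g/kg ip); blood pressure and heart rate recorded. 5-HT given repeatedly at a submaximal 6 μg/kg iv, and heart-rate changes quantified. Test drug given iv before 5-HT. ID50 is the dose that cuts the 5-HT-evoked response to 50% of control.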

| ID50 [µg/kg] | Compound |
| --- | --- |
| 1 | CN1C2CCC1CC(NC(=O)C1=CC(C)(C)c3ccccc31)C2 (centres undefined) |
| 3.5 | CN1C2CCC1CC(NC(=O)N1CC3(CC3)c3ccccc31)C2 (centres undefined) |
| 1.8 | CN1C2CCC1CC(NC(=O)N1CC(c3ccccc3)c3ccccc31)C2 (centres undefined) |
| 12.5 | CN1C2CCCC1CC(NC(=O)N1CCc3ccccc31)C2 (centres undefined) |
| > 10 | COc1ccc2c(c1)CCN2C(=O)NC1CC2CCC(C1)N2C (centres undefined) |
| 0.5 | CC1c2ccccc2N(C(=O)NC2CC3CCC(C2)N3C)C1C (centres undefined) |
| 3 | CC1CN(C(=O)NC2CC3CCC(C2)N3C)c2ccccc21 (centres undefined) |
| 0.8 | CC1Cc2ccccc2N1C(=O)NC1CC2CCC(C1)N2C (centres undefined) |
| 0.7 | CN1C2CCCC1CC(NC(=O)c1nn(C)c3ccccc13)C2 (centres undefined) |
| 5.1 | CN1C2CCC1CC(NC(=O)n1cc(-c3ccccc3)c3ccccc31)C2 (centres undefined) |
| 1.5 | CCC1CN(C(=O)NC2CC3CCC(C2)N3C)c2ccccc21 (centres undefined) |
| > 10 | CCN1C2CCC1CC(NC(=O)N1CCc3ccccc31)C2 (centres undefined) |
| 3.6 | CN1C2CCC1CC(NC(=O)N1CC3(CCCCC3)c3ccccc31)C2 (centres undefined) |
| 7.1 | CN1C2CCC1CC(NC(=O)n1ccc3ccccc31)C2 (centres undefined) |
| 2 | CCc1cn(C(=O)NC2CC3CCC(C2)N3C)c2ccccc12 (centres undefined) |
| > 10 | CN1C2CCC1CC(NC(=O)N1CCc3cc(Cl)ccc31)C2 (centres undefined) |
| 1.6 | Cc1cn(C(=O)NC2CC3CCC(C2)N3C)c2ccccc12 (centres undefined) |
| 1.4 | CN1C2CCC1CC(NC(=O)N1CCc3ccccc31)C2 (centres undefined) |
| 1.2 | CN1C2CCC1CC(NC(=O)N1CC3(CCCC3)c3ccccc31)C2 (centres undefined) |
| > 10 | CN1C2CCC1CC(NC(=O)N1CCc3cc([N+](=O)[O-])ccc31)C2 (centres undefined) |
| 1.4 | CC1N(C(=O)NC2CC3CCC(C2)N3C)c2ccccc2C1(C)C (centres undefined) |
| > 100 | CN1C2CCC1CC(NC(=O)N1CCCc3ccccc31)C2 (centres undefined) |
| > 10 | CN1C2CCC1CC(NC(=O)N1CCc3cc(F)ccc31)C2 (centres undefined) |

| Compound | ID50 [µg/kg] |
| --- | --- |
| CN1C2CCC1CC(OC(=O)N1CCc3ccccc31)C2 (centres undefined) | 4.3 |
